Assay [1] concerns the target T1, Estrogen receptor (Mus musculus) (UniProt O08537+P19785).
The target in assay [2] is T1, Estrogen receptor (Mus musculus). The assay is described as follows: In vivo anti-uterotrophic activity in mice following 1 ug estradiol i.p. It counts as functional, organism-based. The following applies: in the assay text read “s.c.” for “i.p.”. An outline of the steps:
(§1)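 Antiuterotrophic test in immature female Swiss mice, 21-23 days old, 8-12 g. Each animal received 100 μg compound s.c. in propylene glycol-0.9% saline (1:1) daily for 3 days, with 1 μg E2 given at a separate site. Controls got E2 plus vehicle. Uterine weights were taken 24 h after the last dose. Activity computed as 100 × (W_ET − W_C)/(W_E − W_C).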

In assay [3] the test system is Estrogen receptor (Mus musculus). The assay is described as follows: Relative binding affinity calculated as the ratio of molar concentration of E2 and the triarylpropenones (TAP's) required to decrease [3H]E2 binding by 50%.
Assay [4] deals with T1, Estrogen receptor (Mus musculus). The assay is described as follows: Percentage inhibition of uterotrophic effects of estradiol in vivo following 100 ug i.p. It is filed as functional, organism-based. The following applies: in the assay text read “s.c.” for “i.p.”. The method in brief: as §1
For assay [5] the target is unchanged. The assay is described as follows: Uterotrophic activity as uterine weight gain in immature mice without E2 (number of animals). It is filed as functional, tissue-based. The following applies: Uterus. The method in brief: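 Uterotrophic test in immature female Swiss mice, 21-23 days old, 8-12 g. Dosing was 100 μg/animal s.c. in propylene glycol-0.9% saline (1:1) on three consecutive days, and controls got vehicle alone. Uteri were weighed at autopsy 24 h after the last injection. Group sizes are given per compound.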

Assay [6] concerns the target T2, Estrogen receptor (Rattus norvegicus) (UniProt P06211+Q62986). The assay is described as follows: Uterotrophic activity as uterine weight gain without E2 in rats. It counts as functional, tissue-based. The following applies: Uterus. The method in brief:
(§2)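 Immature female Charles Foster rats, 21-23 days old, 25-40 g, were dosed s.c. at 0.5-1000 μg/rat in propylene glycol-0.9% saline (1:1) for 3 consecutive days. Rats were given the compound either alone or with 1 μg E2 at another site. Uterine weight was measured 24 h after the last injection and reported as mean ± SD of at least six animals.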

The target of assay [7] is T2, Estrogen receptor (Rattus norvegicus). The assay can be described thus: Uterotrophic activity as uterine weight gain in rats with concomitant E2 treatment. It counts as functional, tissue-based. The following applies: Uterus. The method in brief: as §2

“And” between values parts separate entries of the source, which are not always exact repeats. Equal values may be shown once. Where only a bound is given, the exact number is not on record here.

T1 sequence (O08537 whole entry, looked up): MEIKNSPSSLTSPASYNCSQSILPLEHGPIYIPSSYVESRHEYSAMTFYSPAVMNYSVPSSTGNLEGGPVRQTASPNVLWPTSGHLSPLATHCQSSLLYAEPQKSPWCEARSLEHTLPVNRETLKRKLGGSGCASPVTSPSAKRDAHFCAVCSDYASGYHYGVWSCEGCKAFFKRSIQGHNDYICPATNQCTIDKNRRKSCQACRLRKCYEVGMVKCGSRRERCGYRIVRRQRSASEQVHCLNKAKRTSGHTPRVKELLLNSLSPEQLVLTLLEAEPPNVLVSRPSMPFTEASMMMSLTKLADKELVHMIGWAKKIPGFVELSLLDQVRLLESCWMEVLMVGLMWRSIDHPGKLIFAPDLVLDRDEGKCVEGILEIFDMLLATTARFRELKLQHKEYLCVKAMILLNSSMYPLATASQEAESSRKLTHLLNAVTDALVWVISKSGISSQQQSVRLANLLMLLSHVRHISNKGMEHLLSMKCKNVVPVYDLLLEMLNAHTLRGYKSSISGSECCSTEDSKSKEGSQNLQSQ
T1 sequence (P19785 whole entry, looked up): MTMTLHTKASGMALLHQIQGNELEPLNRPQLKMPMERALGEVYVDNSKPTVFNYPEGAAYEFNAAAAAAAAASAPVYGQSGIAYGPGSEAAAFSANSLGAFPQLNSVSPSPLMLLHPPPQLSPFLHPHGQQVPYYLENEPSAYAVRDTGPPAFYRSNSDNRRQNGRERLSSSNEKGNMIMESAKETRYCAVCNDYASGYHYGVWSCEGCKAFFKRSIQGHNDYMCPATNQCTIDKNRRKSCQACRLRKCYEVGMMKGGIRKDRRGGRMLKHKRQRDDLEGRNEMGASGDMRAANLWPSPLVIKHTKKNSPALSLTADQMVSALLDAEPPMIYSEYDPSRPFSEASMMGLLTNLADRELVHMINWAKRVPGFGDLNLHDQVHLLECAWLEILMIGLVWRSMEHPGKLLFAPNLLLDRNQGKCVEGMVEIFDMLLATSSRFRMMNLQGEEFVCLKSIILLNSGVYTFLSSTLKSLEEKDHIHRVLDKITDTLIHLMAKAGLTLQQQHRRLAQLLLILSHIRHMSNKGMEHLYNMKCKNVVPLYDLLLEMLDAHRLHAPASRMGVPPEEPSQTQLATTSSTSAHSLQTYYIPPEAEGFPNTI

As for `CC(=O)Oc1ccc(/C(=C/c2ccccc2)C(=O)c2ccccc2)cc1`, the Uterine weight came to 4.5 mg in assay [1] and 17.8 mg in assay [2]. Moreover, the RBA in assay [3] was 0.24. In assay [4], this molecule had an inhibition of 39%.

`O=C(/C(=C/c1ccccc1)c1ccc(O)cc1)c1ccccc1`: the Uterine weight in assay [1] was 2.9 mg; in assay [2], 18.4 mg. Besides, in assay [3], the RBA is 0.28. Moreover, the inhibition in assay [4] came out at 36%.

Turning to `COc1ccc(C(=O)/C(=C\c2ccccc2)c2ccccc2)cc1`, the Uterine weight in assay [1] was determined as 4.8 mg; in assay [2], 16 mg. Besides, the RBA in assay [3] was less than 0.001. The inhibition in assay [4] amounted to 48%.

With `COc1ccc(/C(=C\c2ccccc2)C(=O)c2ccccc2)cc1`, the Uterine weight was found to be 4.7 mg in assay [1] and 18.5 mg in assay [2]. For the same molecule, the RBA in assay [3] is 0.02. This molecule also returned an inhibition in assay [4] of 36%.

Regarding `COc1ccc(/C(=C/c2ccccc2)C(=O)c2ccccc2)cc1`, the Uterine weight in assay [1] worked out at 3.5 mg; in assay [2], 15.3 mg. The RBA in assay [3] is less than 0.001. This molecule also had an inhibition in assay [4] of 52%.

Consider `O=C(/C(=C\c1ccccc1)c1ccccc1)c1ccccc1`, for which the Uterine weight in assay [1] came out at 3 mg; in assay [2], 15.3 mg. In addition, the RBA in assay [3] is less than 0.001. The molecule also had an inhibition in assay [4] of 51%.

Turning to `O=C(/C(=C/c1ccccc1)c1ccccc1)c1ccc(O)cc1`, the values for the Uterine weight in assay [2] and in assay [5] were 18.5 mg and 9.7 mg, respectively. Besides, the RBA in assay [3] is 2.02. In addition, the inhibition in assay [4] is 36%.

As for `CC(=O)Oc1ccc(/C(=C\c2ccccc2)C(=O)c2ccccc2)cc1`, the Uterine weight in assay [1] was 4.2 mg; in assay [2], 21.5 mg. Also, the RBA in assay [3] was 0.28. The inhibition in assay [4] amounted to 20%.

Take `O=C(/C(=C/c1ccc(O)cc1)c1ccc(O)cc1)c1ccccc1`: the Uterine weight in assay [1] was found to be 5.5 mg; in assay [2], 16.9 mg. Moreover, the RBA in assay [3] was 0.57. In addition, the inhibition in assay [4] was determined as 44%.

For `CC(=O)Oc1ccc(/C=C(/C(=O)c2ccccc2)c2ccccc2)cc1`, the Uterine weight in assay [1] worked out at 5.9 mg; in assay [2] it was 17.3 mg. Further, the RBA in assay [3] is 0.42. In assay [4], this molecule had an inhibition of 42%.

Turning to `CC(=O)Oc1ccc(/C=C(/C(=O)c2ccc(OC(C)=O)cc2)c2ccccc2)cc1`, the Uterine weight in assay [1] and in assay [2] was 14 mg throughout. Besides, the RBA in assay [3] was 1.02. Moreover, the inhibition in assay [4] came to 58%.

`O=C(/C(=C\c1ccccc1)c1ccccc1)c1ccc(O)cc1`: the Uterine weight amounted to 3.2 mg in assay [1] and 13.6 mg in assay [2]. In assay [3], the RBA was less than 0.001. This molecule also gave an inhibition in assay [4] of 60%.

For the molecule `COc1ccc(/C=C(/C(=O)c2ccccc2)c2ccccc2)cc1`, the Uterine weight in assay [1] came to 4.3 mg; in assay [2] it was 17.3 mg. The RBA in assay [3] was 0.09. The inhibition in assay [4] was found to be 42%.

With `O=C(/C(=C\c1ccccc1)c1ccccc1)c1ccc(OCCN2CCCC2)cc1`, the RBA in assay [3] was 0.002.

Take `O=C(/C(=C/c1ccccc1)c1ccccc1)c1ccc(OCCN2CCCC2)cc1`: the RBA in assay [3] is 0.025.

For the molecule `COc1ccc(C(=O)/C(=C/c2ccccc2)c2ccccc2)cc1`, the Uterine weight in assay [1] worked out at 5 mg; in assay [2], 20.2 mg. In addition, the RBA in assay [3] was less than 0.001. Further, the inhibition in assay [4] worked out at 27%.

As to `O=C(/C(=C\c1ccc(O)cc1)c1ccccc1)c1ccc(O)cc1`, the Uterine weight in assay [1] was 3.4 mg; in assay [2], 22.3 mg. The RBA in assay [3] is 0.4. For the same molecule, the inhibition in assay [4] is 16%.

As for `O=C(/C(=C\c1ccc(O)cc1)c1ccc(O)cc1)c1ccccc1`, the Uterine weight amounted to 5.6 mg in assay [1] and 16.5 mg in assay [2]. Moreover, in assay [3], the RBA was 0.48. This molecule displayed an inhibition in assay [4] of 47%.

With `O=C(/C(=C/c1ccccc1)c1ccccc1)c1ccccc1`, the Uterine weight in assay [1] is 4.4 mg; in assay [2] it was 15.4 mg. Besides, the RBA in assay [3] was 0.012. The inhibition in assay [4] worked out at 51%.

Consider `COc1ccc(/C=C(\C(=O)c2ccccc2)c2ccccc2)cc1`, for which the results for the Uterine weight in assay [1] and in assay [2] were 4.6 mg and 15.3 mg, respectively. Further, in assay [3], the RBA was less than 0.001. For the same molecule, the inhibition in assay [4] was 52%.

Consider `O=C(/C(=C/c1ccc(O)cc1)c1ccccc1)c1ccccc1`, for which the Uterine weight was found to be 5 mg in assay [1] and 14 mg in assay [2]. Also, in assay [3], the RBA is 0.22. In assay [4], the inhibition came to 58%.

As for `O=C(/C(=C/c1ccccc1)c1ccc(O)cc1)c1ccc(O)cc1`, the Uterine weight in assay [1] came out at 6.8 mg; in assay [2], 21.9 mg. Moreover, the RBA in assay [3] was 0.37. Also, the inhibition in assay [4] amounted to 18%.

Consider `O=C(/C(=C\c1ccccc1)c1ccc(O)cc1)c1ccc(O)cc1`, for which the Uterine weight came to 4.1 mg in assay [1] and 14.7 mg in assay [2]. Moreover, the RBA in assay [3] was 4.75. In assay [4], this molecule registered an inhibition of 55%.

For the molecule `O=C(/C(=C/c1ccc(O)cc1)c1ccc(O)cc1)c1ccc(O)cc1`, the Uterine weight in assay [1] was 4.4 mg and 12 mg; in assay [6], 20.5 mg [middle of 5 runs]; in assay [7], 53.6 mg [middle of 5 runs]. Moreover, in assay [3], the RBA was 0.55. Further, in assay [4], the inhibition was determined as 69%.

(Values after ChEMBL document CHEMBL1122978, “Structure-activity relationship of estrogens: receptor affinity and estrogen antagonist activity of certain (E)- and (Z)-1,2,3-triaryl-2-propen-1-ones” (J Med Chem, 1985).)
